From ChEMBL document CHEMBL2040826, “Design, synthesis and antiviral activity of novel pyridazines” (Eur J Med Chem, 2012) come the findings set out here.

Structures are written as SMILES.

In data set [1] the test system is Tobacco mosaic virus. The data set is described as follows: In vivo antiviral activity against TMV assessed as curative effect at 500 ug/ml. It is filed as functional.
Data set [2] in a line: Cytotoxicity against human TZM-bl cells at 10 uM after 48 hrs by MTT assay. It is filed as cell-based. In general terms: Tetrazolium assays rely on reduction of a dye to a coloured formazan, in cell work by metabolically active cells.
Data set [3] deals with Tobacco mosaic virus. The data set is described as follows: In vitro antiviral activity against TMV at 500 ug/ml. Type of data set: functional.
The subject of data set [4] is Tobacco mosaic virus. The data set can be described thus: In vivo antiviral activity against TMV assessed as protection effect at 500 ug/ml. Type of data set: functional.
Data set [5] has as its system Human immunodeficiency virus. The data set is described as follows: Antiviral activity against HIV infected in human TZM-bl cells at 10 uM after 48 hrs by measuring luciferase activity by luminometer analysis. Type of data set: functional. The conditions noted are these: Human immunodeficiency virus 1, TZM-bl. The essentials:
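TZM-bl cells seeded at 10⁴ cells/well; samples (from DMSO stocks) added next day, then pseudotyped HIV; final DMSO 2%. Incubated 48 h at 37 °C in humidified CO₂. Steady-glow luciferase substrate added, lysis 20 min in dark, luminescence read. AZT and MK-0518 as positive controls; expressed as percent inhibition.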

For data set [6], the system named is Tobacco mosaic virus. The data set can be described thus: In vivo antiviral activity against TMV assessed as inactivation effect at 500 ug/ml. Type of data set: functional.

Turning to `O=C(NCc1ccc(F)cc1)c1c(C(F)(F)F)nn(-c2ccc(F)cc2)c(=O)c1NCc1ccc(F)cc1`, the Activity is listed as 34% in the data set with Tobacco mosaic virus [1], “Non-toxic” in data set [2], 31.3% in the data set with Tobacco mosaic virus [4] and 30.2% in the data set with Tobacco mosaic virus [6]. In addition, in the data set on Tobacco mosaic virus [3], the inhibition at 500 µg/mL is 28.5%. The inhibition at 10 µM in data set [5] was determined as 19.5%.

In the case of `O=c1c(O)cc(C(F)(F)F)nn1-c1ccccc1`, the Activity in the data set with Tobacco mosaic virus [1] is 14.8%; in data set [2], “Non-toxic”; with Tobacco mosaic virus [4], 7.6%; with Tobacco mosaic virus [6] it was 0%. Also, in the data set with Tobacco mosaic virus [3], the inhibition at 500 µg/mL came out at 0%. Besides, the inhibition at 10 µM in data set [5] was 6.33%.

On to `Cc1nnc(C(=O)NC(C)(C)c2nc(C(=O)NCc3ccc(F)cc3)c(O)c(=O)n2C)o1` [RALTEGRAVIR POTASSIUM], for which the inhibition at 10 µM in data set [5] is 95.1%.

Regarding `O=C(NCc1ccc(F)cc1)c1c(C(F)(F)F)nn(Cc2ccco2)c(=O)c1O`, the Activity entry in data set [2] was “Non-toxic”. In addition, in data set [5], the inhibition at 10 µM was 13%.

With `COC(=O)c1c(C(F)(F)F)nn(Cc2ccccn2)c(=O)c1OC`, the Activity is given as 0% in the data set on Tobacco mosaic virus [1], “Non-toxic” in data set [2], 15.2% in the data set on Tobacco mosaic virus [4] and 0% in the data set with Tobacco mosaic virus [6]. For the same compound, the inhibition at 500 µg/mL with Tobacco mosaic virus [3] was determined as 0%. Moreover, the inhibition at 10 µM in data set [5] turned out to be 20.2%.

As for `CC(C)(C)n1nc(C(F)(F)F)cc(NCc2ccc(F)cc2)c1=O`, the Activity with Tobacco mosaic virus [1] is 20.2%; in data set [2], “Non-toxic”; with Tobacco mosaic virus [4] it was 30.2%; in the data set on Tobacco mosaic virus [6], 15.3%. Moreover, in the data set on Tobacco mosaic virus [3], the inhibition at 500 µg/mL is 26.2%. Besides, in data set [5], the inhibition at 10 µM came out at 41.9%.

In the case of `O=C(NCc1ccc(F)cc1)c1c(C(F)(F)F)nn(Cc2ccc(F)cc2)c(=O)c1O`, the Activity is listed as 21.7% with Tobacco mosaic virus [1], “Non-toxic” in data set [2], 28.3% in the data set on Tobacco mosaic virus [4] and 21.4% with Tobacco mosaic virus [6]. Further, the inhibition at 500 µg/mL in the data set with Tobacco mosaic virus [3] was found to be 30%. The inhibition at 10 µM in data set [5] turned out to be 29.3%.

On to `COC(=O)c1c(C(F)(F)F)nn(Cc2cccnc2)c(=O)c1OC`, for which the Activity entry in data set [2] was “Non-toxic”. Also, the inhibition at 10 µM in data set [5] came out at 19.5%.

For `COC(=O)c1c(C(F)(F)F)nn(-c2ccccc2)c(=O)c1OC`, the Activity was 12.5% in the data set on Tobacco mosaic virus [1], “Non-toxic” in data set [2], 19.2% with Tobacco mosaic virus [4] and 16.5% in the data set on Tobacco mosaic virus [6]. Moreover, the inhibition at 500 µg/mL in the data set with Tobacco mosaic virus [3] was determined as 20%. In data set [5], the inhibition at 10 µM stood at 5.9%.

In the case of `O=C(NCc1ccc(F)cc1)c1c(C(F)(F)F)nn(Cc2ccccn2)c(=O)c1O`, the Activity in the data set on Tobacco mosaic virus [1] is reported as 7.6%; in data set [2], “Non-toxic”; with Tobacco mosaic virus [4] it was 18.6%; in the data set on Tobacco mosaic virus [6], 5.2%. The inhibition at 500 µg/mL in the data set with Tobacco mosaic virus [3] came out at 10%. Also, the inhibition at 10 µM in data set [5] was found to be 2.99%.

`O=C(NCc1ccc(F)cc1)c1c(C(F)(F)F)nn(CC2CCCO2)c(=O)c1O` (configuration not stated): the Activity in the data set with Tobacco mosaic virus [1] is 0%; in data set [2] it was “Non-toxic”; with Tobacco mosaic virus [4], 0%; with Tobacco mosaic virus [6], 13.2%. For the same compound, the inhibition at 500 µg/mL in the data set on Tobacco mosaic virus [3] was 0%. Also, in data set [5], the inhibition at 10 µM is -3.02%.

Consider `COC(=O)c1c(C(F)(F)F)nn(Cc2ccco2)c(=O)c1OC`, for which the Activity is 7.2% in the data set with Tobacco mosaic virus [1], “Non-toxic” in data set [2], 0% in the data set on Tobacco mosaic virus [4] and 0% in the data set on Tobacco mosaic virus [6]. In addition, the inhibition at 500 µg/mL in the data set with Tobacco mosaic virus [3] turned out to be 8.5%. The inhibition at 10 µM in data set [5] was -3.39%.

With `NC(=O)c1ncn([C@@H]2O[C@H](CO)[C@@H](O)[C@H]2O)n1` [RIBAVIRIN], the Activity in the data set with Tobacco mosaic virus [1] came to 32.7%; with Tobacco mosaic virus [4], 39.6%; in the data set with Tobacco mosaic virus [6], 34.2%. Further, in the data set with Tobacco mosaic virus [3], the inhibition at 500 µg/mL came to 38.5%.

On to `Cc1cn([C@H]2C[C@H](N=[N+]=[N-])[C@@H](CO)O2)c(=O)[nH]c1=O` [ZIDOVUDINE], for which, in data set [5], the inhibition at 10 µM was determined as 100%.

As to `CC(C)(C)n1nc(C(F)(F)F)cc(O)c1=O`, the Activity in the data set with Tobacco mosaic virus [1] is reported as 27.2%; in data set [2], “Non-toxic”; in the data set on Tobacco mosaic virus [4], 23.1%; in the data set with Tobacco mosaic virus [6] it was 18.6%. The inhibition at 500 µg/mL with Tobacco mosaic virus [3] came to 31.7%. Also, the inhibition at 10 µM in data set [5] is -11.6%.

As to `O=c1c(O)cc(C(F)(F)F)nn1-c1ccc(F)cc1`, the Activity entry in data set [2] is on record as “Non-toxic”. Also, in data set [5], the inhibition at 10 µM is -11.6%.

As for `O=C(NCc1ccc(F)cc1)c1c(C(F)(F)F)nn(-c2ccc(F)cc2)c(=O)c1O`, the Activity with Tobacco mosaic virus [1] is 17.4%; in data set [2], “Non-toxic”; with Tobacco mosaic virus [4] it was 15.6%; in the data set with Tobacco mosaic virus [6], 10.3%. Also, the inhibition at 500 µg/mL in the data set on Tobacco mosaic virus [3] is 18.6%. Besides, the inhibition at 10 µM in data set [5] turned out to be 19.5%.

As to `O=C(NCc1ccc(F)cc1)c1c(C(F)(F)F)nn(Cc2cccnc2)c(=O)c1O`, the Activity in the data set on Tobacco mosaic virus [1] is 12.8%; in data set [2], “Non-toxic”; in the data set on Tobacco mosaic virus [4], 18.9%; in the data set with Tobacco mosaic virus [6] it was 18.2%. Besides, the inhibition at 500 µg/mL with Tobacco mosaic virus [3] was 7.5%. For the same compound, the inhibition at 10 µM in data set [5] was 7.31%.

Take `COC(=O)c1c(C(F)(F)F)nn(Cc2ccc(F)cc2)c(=O)c1OC`: the Activity is 10.3% with Tobacco mosaic virus [1], “Non-toxic” in data set [2], 20.2% with Tobacco mosaic virus [4] and 11.2% with Tobacco mosaic virus [6]. Also, the inhibition at 500 µg/mL in the data set on Tobacco mosaic virus [3] was 27.5%. For the same compound, in data set [5], the inhibition at 10 µM is 13.9%.

Take `O=C(NCc1ccc(F)cc1)c1c(C(F)(F)F)nn(Cc2cccs2)c(=O)c1NCc1ccc(F)cc1`: the Activity in the data set with Tobacco mosaic virus [1] is reported as 23.6%; in data set [2], “Non-toxic”; in the data set on Tobacco mosaic virus [4], 24.7%; in the data set with Tobacco mosaic virus [6], 19.5%. Further, in the data set with Tobacco mosaic virus [3], the inhibition at 500 µg/mL was determined as 30%. The inhibition at 10 µM in data set [5] came out at 12.7%.

In the case of `COC(=O)c1c(C(F)(F)F)nn(CC2CCCO2)c(=O)c1OC` (configuration not stated), the Activity is on record as 0% with Tobacco mosaic virus [1], “Non-toxic” in data set [2], 10.3% in the data set with Tobacco mosaic virus [4] and 19.7% with Tobacco mosaic virus [6]. The inhibition at 500 µg/mL in the data set on Tobacco mosaic virus [3] was 13.6%. For the same compound, the inhibition at 10 µM in data set [5] stood at 9.3%.

Regarding `COC(=O)c1c(C(F)(F)F)nn(C)c(=O)c1OC`, the Activity with Tobacco mosaic virus [1] was 26.5%; in data set [2], “Non-toxic”; in the data set on Tobacco mosaic virus [4] it was 20.5%; in the data set on Tobacco mosaic virus [6] it was 27.3%. The inhibition at 500 µg/mL with Tobacco mosaic virus [3] stood at 25%. The inhibition at 10 µM in data set [5] is -4%.

Turning to `O=C(NCc1ccc(F)cc1)c1c(C(F)(F)F)nn(-c2ccccc2)c(=O)c1O`, the Activity is 30.2% with Tobacco mosaic virus [1], “Non-toxic” in data set [2], 32.6% with Tobacco mosaic virus [4] and 36.7% in the data set on Tobacco mosaic virus [6]. Also, the inhibition at 500 µg/mL with Tobacco mosaic virus [3] was found to be 38.5%. For the same compound, the inhibition at 10 µM in data set [5] stood at 27.9%.

Turning to `COC(=O)c1c(C(F)(F)F)nn(C(C)(C)C)c(=O)c1OC`, the Activity is given as 6.3% with Tobacco mosaic virus [1], “Non-toxic” in data set [2], 5.7% in the data set on Tobacco mosaic virus [4] and 0% with Tobacco mosaic virus [6]. Moreover, in the data set with Tobacco mosaic virus [3], the inhibition at 500 µg/mL was found to be 0%. For the same compound, the inhibition at 10 µM in data set [5] was -6.5%.

With `COC(=O)c1c(C(F)(F)F)nn(-c2ccc(F)cc2)c(=O)c1O`, the Activity entry in data set [2] is “Non-toxic”. In addition, the inhibition at 10 µM in data set [5] was found to be 1.3%.

By inhibition is commonly meant the drop in the measured response relative to a control, in per cent.
